From PubChem BioAssay
Only some compounds are listed: those with a hit (about 5.8% of all), similar ones and a draw of the others.
T cruzi growth-1 = blocks T. cruzi growth in NIH3T3 culture | inhibition, % at 8.34 µM | 77,000 compounds, 5.9% hits | AID 624255 | T. cruzi beta-gal in NIH3T3, GalScreen luminescence, 90 h;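 active means mean inhibition above about 93%, with at least 55% of replicates each passing it, limit read from the data, passing the limit was not always enough; inconclusive means only one of those two conditions holds; inactive means neither condition holds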
IDH1 mut inh = blocks human IDH1 R132H reductase activity; O75874; diaphorase/resazurin fluorescence, 60 min; inhibition, % at 10 µM; 70,000 compounds, 0.18% hits; in the data active means inhibition above about 34%; inconclusive means no clear call, values can overlap the other calls; inactive means below about 11%
KDM4C inh = blocks human GASC-1 (KDM4C) demethylase activity | Q9H3R0 | GST-KDM4C 2-372, H3K9me3 peptide, LANCE TR-FRET | inhibition, % at 12.5 µM | 96,000 compounds, 0.15% hits;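 active means mean replicate inhibition above about 25%, with at least 55% of replicates also reaching it, limit read from the data, passing the limit was not always enough; inconclusive means only one of those two conditions met; inactive means neither condition met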
Target sequence (Q9H3R0 2-372 limits assumed): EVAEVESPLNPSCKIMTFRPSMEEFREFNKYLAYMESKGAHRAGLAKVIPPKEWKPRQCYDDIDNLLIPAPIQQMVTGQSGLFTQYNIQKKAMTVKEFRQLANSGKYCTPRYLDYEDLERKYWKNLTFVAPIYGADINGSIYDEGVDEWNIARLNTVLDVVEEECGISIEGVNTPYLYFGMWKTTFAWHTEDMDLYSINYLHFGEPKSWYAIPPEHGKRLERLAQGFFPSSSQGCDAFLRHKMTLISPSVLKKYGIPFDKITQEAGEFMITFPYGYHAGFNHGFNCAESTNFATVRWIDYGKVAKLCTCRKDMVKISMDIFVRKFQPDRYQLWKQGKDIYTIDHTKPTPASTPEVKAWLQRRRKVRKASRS
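Material: GST-tagged GASC-1 (JMJD2C) catalytic fragment, aa 2-372 / Quantity: enzyme final amount 10 nM / Medium: HEPES buffer, pH 7.5, plus ascorbate / Doses: one test concentration per compound / Incubation: 30 min reaction, 60 min detection, RT / Measured by: LANCE TR-FRET / Read-out: inhibition from TR-FRET ratio decrease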
Pf Dd2 growth = P. falciparum Dd2 growth inhibition; SYBR Green, 72 h; stronger effect = lower value; activity change, % at 10 µM; 94,000 compounds, 2.3% hits; in the data active means activity change below about -80%; inconclusive means no clear call, values can overlap the other calls
T cruzi growth-2 = blocks T. cruzi growth in NIH3T3 host cells | shares compounds with T cruzi growth-1 | T. cruzi beta-gal in NIH3T3, GalScreen luminescence, 90 h | inhibition, % at 8.35 µM | 5,600 compounds, 72% hits;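 active means mean replicate inhibition above about 95% and at least 55% of replicates individually reaching it, limit read from the data; inconclusive means only one of the two criteria is met; inactive means neither criterion is met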
T cruzi growth-3 = inhibitors of T. cruzi proliferation | shares compounds with T cruzi growth-1 | T. cruzi beta-gal in NIH3T3, GalScreen luminescence, 90 h | inhibition, % at 2.09 µM | 5,600 compounds, 21% hits | AID 651740;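 active means mean inhibition above about 95%, with at least 55% of replicates also reaching it, limit read from the data; inconclusive means meets just one of the two conditions; inactive means meets neither condition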
NIH3T3 tox = cytotoxicity in mouse NIH/3T3 fibroblasts; cytotoxicity (signal decrease), % at 8.35 µM; shares compounds with T cruzi growth-1; AID 651742; NIH/3T3 viability, CellTiter-Glo ATP luminescence, 90 h; 5,600 compounds, 14% hits;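 active means mean signal decrease across replicates above about 35% based on untreated-well scatter, with enough replicates individually passing, limit read from the data; inconclusive means no rule stated though some were filed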
3T3 cytotox 2 = cytotoxicity in mouse NIH/3T3 fibroblasts | shares compounds with T cruzi growth-1 | NIH/3T3 viability, CellTiter-Glo ATP luminescence, 90 h | inhibition, % at 24.9 µM | 5,600 compounds, 56% hits | AID 651744;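 active means mean loss of cell viability signal at or above a set limit, and enough replicates individually reaching it; inconclusive means meets only the mean limit or only the replicate share; inactive means meets neither condition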
Hits are given with their value.

Screening COCC#Cc1ccc2c(c1)O[C@@H](CN(C)C(=O)c1ccccc1F)[C@@H](C)CN([C@@H](C)CO)S2(=O)=O returned T cruzi growth-1 inactive, IDH1 mut inh inactive, KDM4C inh inactive and Pf Dd2 growth inactive.
`Cc1noc(C)c1NC(=O)Nc1ccc2c(c1)C(=O)N(C)[C@H]1CC[C@H](CC(=O)N[C@H]3CCN(Cc4ccccc4)C3)O[C@H]1CO2` gave T cruzi growth-1 106, KDM4C inh inactive, Pf Dd2 growth inactive, T cruzi growth-2 inactive, T cruzi growth-3 inactive, NIH3T3 tox inactive and 3T3 cytotox 2 inactive.
Screening Cc1noc(C)c1NC(=O)Nc1ccc2c(c1)C(=O)N(C)[C@H]1CC[C@@H](CC(=O)N[C@H]3CCN(Cc4ccccc4)C3)O[C@@H]1CO2 returned T cruzi growth-1 104, KDM4C inh inactive, Pf Dd2 growth inactive, T cruzi growth-2 inactive, T cruzi growth-3 inactive, NIH3T3 tox inactive and 3T3 cytotox 2 inactive.
`CC(=O)NC[C@H]1[C@@H](c2ccccc2)[C@H](CO)N1C(=O)Cc1cccnc1` gave T cruzi growth-1 inactive, KDM4C inh inactive and Pf Dd2 growth inactive.
CCCC#Cc1ccc2c(c1)O[C@@H](CN(C)S(C)(=O)=O)[C@@H](C)CN([C@@H](C)CO)S2(=O)=O was read as T cruzi growth-1 101, IDH1 mut inh inactive, KDM4C inh inactive, Pf Dd2 growth inactive, T cruzi growth-2 inconclusive, T cruzi growth-3 inconclusive, NIH3T3 tox inactive and 3T3 cytotox 2 58.
`CCCNC(=O)C[C@H]1CC[C@@H]2[C@H](COC[C@@H](O)CN2Cc2ccccc2F)O1` gave T cruzi growth-1 96.7, KDM4C inh inactive, Pf Dd2 growth inactive, T cruzi growth-2 inactive, T cruzi growth-3 inactive, NIH3T3 tox inactive and 3T3 cytotox 2 inactive.
For Cc1ccc(-c2ccc3c(c2)O[C@H](CN(C)C(=O)NC(C)C)[C@@H](C)CN([C@H](C)CO)S3(=O)=O)cc1 the results were T cruzi growth-1 inactive, IDH1 mut inh inactive, KDM4C inh inactive and Pf Dd2 growth inactive.
`CC(C)NC(=O)N(C)C[C@@H]1Oc2cc(-c3ccncc3)ccc2S(=O)(=O)N([C@H](C)CO)C[C@@H]1C` gave T cruzi growth-1 inconclusive, IDH1 mut inh inactive, KDM4C inh inactive, Pf Dd2 growth inactive, T cruzi growth-2 inactive, T cruzi growth-3 inactive, NIH3T3 tox inactive and 3T3 cytotox 2 inactive.
For COc1ccc(S(=O)(=O)N(C)C[C@@H]2Oc3cc(C#CC4CC4)ccc3S(=O)(=O)N([C@H](C)CO)C[C@@H]2C)cc1 the results were T cruzi growth-1 109, IDH1 mut inh inactive, KDM4C inh inactive, Pf Dd2 growth inactive, T cruzi growth-2 104, T cruzi growth-3 inactive, NIH3T3 tox inactive and 3T3 cytotox 2 25.
`COC(=O)c1ccccc1NC(=O)C1=C(C)NC(=S)NC1c1ccc(OC2CCCC2)c(OC)c1` (configuration not stated) gave IDH1 mut inh inactive.
C[C@@H]1CN([C@H](C)CO)S(=O)(=O)c2ccc(-c3cccc(C#N)c3)cc2O[C@H]1CN(C)C was read as T cruzi growth-1 110, IDH1 mut inh inactive, KDM4C inh inactive, Pf Dd2 growth inactive, T cruzi growth-2 inactive, T cruzi growth-3 inactive, NIH3T3 tox inactive and 3T3 cytotox 2 36.
C[C@H]1CN([C@@H](C)CO)S(=O)(=O)c2ccc(-c3ccc(C#N)cc3)cc2O[C@H]1CN(C)C(=O)Nc1cc(F)ccc1F was read as T cruzi growth-1 122, IDH1 mut inh inactive, KDM4C inh inactive, Pf Dd2 growth inactive, T cruzi growth-2 102, T cruzi growth-3 inactive, NIH3T3 tox inactive and 3T3 cytotox 2 84.
Screening CN(CC(N)=O)S(=O)(=O)c1ccc2ccccc2c1 returned IDH1 mut inh inactive.
CC(C)CC#Cc1cnc2c(c1)C(=O)N([C@H](C)CO)C[C@H](C)[C@H](CN(C)Cc1cccc(F)c1)O2 was read as T cruzi growth-1 inconclusive, IDH1 mut inh inactive, KDM4C inh inactive, Pf Dd2 growth inactive, T cruzi growth-2 107, T cruzi growth-3 inactive, NIH3T3 tox inactive and 3T3 cytotox 2 inactive.
For Cc1ccc(-c2ccc3c(c2)O[C@@H](CN(C)Cc2ccc(F)cc2)[C@@H](C)CN([C@@H](C)CO)S3(=O)=O)cc1 the results were T cruzi growth-1 inactive, IDH1 mut inh inactive, KDM4C inh inactive and Pf Dd2 growth inactive.
`COc1cccc(N(CC(=O)Nc2ccc(F)cc2F)S(C)(=O)=O)c1` gave IDH1 mut inh inactive.
`CN(C)CCCN1C(=O)[C@@]2(Cc3ccccc31)c1ccccc1C(=O)N(Cc1ccccc1)[C@H]2c1ccc(CO)cc1` gave IDH1 mut inh inactive.
Screening C[C@H](CO)N1C[C@H](C)[C@H](CN(C)Cc2ccc(-c3ccccc3)cc2)Oc2c(NC(=O)c3ccncc3)cccc2C1=O returned T cruzi growth-1 99.3, IDH1 mut inh inactive, KDM4C inh inactive, Pf Dd2 growth inactive, T cruzi growth-2 104.6, T cruzi growth-3 inconclusive, NIH3T3 tox 56.0 and 3T3 cytotox 2 47.4.
Screening C[C@@H]1CN([C@@H](C)CO)C(=O)c2cc(NC(=O)Nc3ccc4c(c3)OCO4)ccc2O[C@@H](C)CCCCO[C@@H]1CN(C)C returned T cruzi growth-1 inactive and KDM4C inh inactive.
Cc1noc(C)c1NC(=O)Nc1ccc2c(c1)C(=O)N(C)[C@@H]1CC[C@@H](CC(=O)N[C@H]3CCN(Cc4ccccc4)C3)O[C@@H]1CO2 was read as T cruzi growth-1 107, KDM4C inh inactive, Pf Dd2 growth inactive, T cruzi growth-2 inactive, T cruzi growth-3 inactive, NIH3T3 tox inactive and 3T3 cytotox 2 inactive.
CCCNC(=O)[C@H]1[C@H](CO)[C@H]2Cn3c(ccc(-c4ccccc4)c3=O)[C@@H]1N2C(=O)CC1CC1 was read as T cruzi growth-1 106, KDM4C inh inactive, Pf Dd2 growth inactive, T cruzi growth-2 inactive, T cruzi growth-3 inactive, NIH3T3 tox inactive and 3T3 cytotox 2 inactive.
C[C@@H]1CN([C@H](C)CO)S(=O)(=O)c2ccc(C#CCC3CCCC3)cc2O[C@@H]1CN(C)C(=O)CC1CC1 was read as T cruzi growth-1 112.5, IDH1 mut inh inactive, KDM4C inh inactive, Pf Dd2 growth inactive, T cruzi growth-2 96.3, T cruzi growth-3 inactive, NIH3T3 tox inactive and 3T3 cytotox 2 105.2.
`COc1ccc(S(=O)(=O)Nc2ccc3c(c2)C(=O)N([C@@H](C)CO)C[C@@H](C)[C@@H](CN(C)Cc2ccc(Cl)c(Cl)c2)OCCCC[C@@H](C)O3)cc1` gave IDH1 mut inh inactive, KDM4C inh inactive and Pf Dd2 growth inactive.
`CNC(=O)C[C@@H]1CC[C@H]2[C@@H](COC[C@@H](O)CN2Cc2ccccc2F)O1` gave KDM4C inh inactive and Pf Dd2 growth inactive.
COc1ccc(NC(=O)N2CCCCN3[C@H](CO)[C@H](c4ccc(C5=CCCC5)cc4)[C@@H]3C2)cc1 was read as T cruzi growth-1 117, Pf Dd2 growth inactive, T cruzi growth-2 96, T cruzi growth-3 107, NIH3T3 tox inactive and 3T3 cytotox 2 inconclusive.
Cc1ccc2[nH]c(C)c(CCC(=O)O)c(=O)c2c1 was read as IDH1 mut inh inactive.
`Cc1ccc(OCc2nc(N)nc(N(C)C)n2)cc1C` gave IDH1 mut inh inactive.
Screening Cc1cccc(-n2c(SCC(=O)c3ccccc3)nnc2-c2cccs2)c1C returned IDH1 mut inh inactive.
